Activity calls are given as the source filed them. No cut-off for these calls is given here. Where a SMILES comes first, the peptide text is derived from it.
Key:
[1] = tested on: Pseudomonas aeruginosa; assay: Antibacterial activity against Pseudomonas aeruginosa M13513 clinical isolate expressing blaKPC-2 gene by microdilution test; type: functional
How it was run: (§1)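 MIC by standard broth microdilution following CLSI recommendations, in Mueller Hinton broth supplemented with Ca²⁺ (20-25mg/L) and Mg²⁺ (10-12.5mg/L); peptides tested against a panel of multi-resistant clinical isolates plus ATCC reference strains.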

[2] = tested on: Pseudomonas aeruginosa; assay: Antibacterial activity against Pseudomonas aeruginosa ATCC 27853 by microdilution test; type: functional; how it was run: as §1
[3] = Toxicity in human RBC assessed as hemolytic activity relative to control; type: cell-based, Erythrocyte; conditions: red blood cells (RBC), read-out: Activity
How it was run: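 Heparinized human whole blood diluted 3x in PBS and centrifuged 10 min at 1500 rpm, repeated three times. Cells resuspended to 10% (v/v), then diluted to about 0.5% (v/v). Peptides added at various concentrations for 30 min at 37 °C. Supernatant absorbance read at 550 nm. Lysis calculated against buffer (0%) and water (100%). Readings taken in triplicate and averaged.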

[4] = tested on: Staphylococcus cohnii; assay: Antibacterial activity against Staphylococcus cohnii M6767 clinical isolate expressing mecA gene by microdilution test; type: functional
How it was run: (§2)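 MIC by standard broth microdilution following CLSI recommendations, in Mueller Hinton broth supplemented with Ca²⁺ (20-25 mg/L) and Mg²⁺ (10-12.5 mg/L); ATCC reference strains included in the panel.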

[5] = tested on: Staphylococcus warneri; assay: Antibacterial activity against Staphylococcus warneri M6823 clinical isolate expressing mecA gene by microdilution test; type: functional; how it was run: as §2
[6] = tested on: Staphylococcus aureus; assay: Antibacterial activity against Staphylococcus aureus M6794 clinical isolate expressing mecA gene by microdilution test; type: functional; how it was run: as §2
[7] = tested on: Staphylococcus aureus; assay: Antibacterial activity against Staphylococcus aureus ATCC 29213 by microdilution test; type: functional; how it was run: as §2
[8] = tested on: Escherichia coli; assay: Antibacterial activity against Escherichia coli ATCC 25922 by microdilution test; type: functional; how it was run: as §1
[9] = tested on: Klebsiella pneumoniae; assay: Antibacterial activity against Klebsiella pneumoniae M13540 clinical isolate expressing blaKPC-2 gene by microdilution test; type: functional; how it was run: as §1
[10] = tested on: Klebsiella pneumoniae; assay: Antibacterial activity against Klebsiella pneumoniae M9170 clinical isolate expressing blaOXA-GIII gene by microdilution test; type: functional; how it was run: as §1
[11] = tested on: Klebsiella pneumoniae; assay: Antibacterial activity against Klebsiella pneumoniae M9491 clinical isolate expressing blaMOX gene by microdilution test; type: functional; how it was run: as §1
[12] = tested on: Klebsiella pneumoniae; assay: Antibacterial activity against Klebsiella pneumoniae M9140 clinical isolate expressing blaCIT gene by microdilution test; type: functional; how it was run: as §1
[13] = tested on: Klebsiella pneumoniae; assay: Antibacterial activity against Klebsiella pneumoniae PFAV3 by microdilution test; type: functional; how it was run: as §1
[14] = tested on: Acinetobacter sp.; assay: Antibacterial activity against Acinetobacter sp. M9013 clinical isolate expressing blaOXA-51 and blaIMP gene by microdilution test; type: functional; how it was run: as §1
[15] = tested on: Acinetobacter sp.; assay: Antibacterial activity against Acinetobacter sp. M7978 clinical isolate expressing blaIMP-1 gene by microdilution test; type: functional; how it was run: as §1
[16] = tested on: Acinetobacter sp.; assay: Antibacterial activity against Acinetobacter sp. M5949 clinical isolate expressing blaOXA-23 and blaOXA-GVI gene by microdilution test; type: functional; how it was run: as §1
[17] = tested on: Acinetobacter sp.; assay: Antibacterial activity against Acinetobacter sp. M5277 clinical isolate expressing blaPER gene by microdilution test; type: functional; how it was run: as §1
[18] = tested on: Acinetobacter sp.; assay: Antibacterial activity against Acinetobacter sp. PFAV1 clinical isolate expressing blaOXA-51, blaOXA-58 and blaPER gene by microdilution test; type: functional; how it was run: as §1
[19] = tested on: Acinetobacter sp.; assay: Antibacterial activity against Acinetobacter sp. M7489 clinical isolate expressing blaOXA-51 and blaTEM gene by microdilution test; type: functional; how it was run: as §1
[20] = tested on: Acinetobacter sp.; assay: Antibacterial activity against Acinetobacter sp. M5179 clinical isolate expressing blaOXA-51 gene by microdilution test; type: functional; how it was run: as §1
[21] = tested on: Acinetobacter sp.; assay: Antibacterial activity against Acinetobacter sp. M5282 clinical isolate expressing blaOXA-51 gene by microdilution test; type: functional; how it was run: as §1
[22] = tested on: Acinetobacter sp.; assay: Antibacterial activity against Acinetobacter sp. M9665 clinical isolate expressing blaOXA-51 gene by microdilution test; type: functional; how it was run: as §1
[23] = tested on: Acinetobacter sp.; assay: Antibacterial activity against Acinetobacter sp. M13523 clinical isolate expressing blaOXA-51 gene by microdilution test; type: functional; how it was run: as §1
[24] = tested on: Pseudomonas aeruginosa; assay: Antibacterial activity against Pseudomonas aeruginosa M7712 clinical isolate expressing blaSPM gene by microdilution test; type: functional; how it was run: as §2
[25] = tested on: Pseudomonas aeruginosa; assay: Antibacterial activity against Pseudomonas aeruginosa M7525 clinical isolate expressing blaSPM gene by microdilution test; type: functional; how it was run: as §2
[26] = tested on: Pseudomonas aeruginosa; assay: Antibacterial activity against Pseudomonas aeruginosa M5200 clinical isolate expressing blaVIM and blaGES-1 gene by microdilution test; type: functional; how it was run: as §2
[27] = tested on: Pseudomonas aeruginosa; assay: Antibacterial activity against Pseudomonas aeruginosa M5109 clinical isolate expressing blaVIM and blaGES-1 gene by microdilution test; type: functional; how it was run: as §2
[28] = tested on: Pseudomonas aeruginosa; assay: Antibacterial activity against Pseudomonas aeruginosa M7728 clinical isolate expressing blaIMP gene by microdilution test; type: functional; how it was run: as §2
[29] = tested on: Pseudomonas aeruginosa; assay: Antibacterial activity against Pseudomonas aeruginosa M7723 clinical isolate expressing blaKPC-2 gene by microdilution test; type: functional; how it was run: as §2
[30] = tested on: Pseudomonas aeruginosa; assay: Antibacterial activity against Pseudomonas aeruginosa M11005 clinical isolate expressing blaKPC-2 gene by microdilution test; type: functional; how it was run: as §1
[31] = tested on: Pseudomonas aeruginosa; assay: Antibacterial activity against Pseudomonas aeruginosa M7907 clinical isolate expressing blaPER gene by microdilution test; type: functional; how it was run: as §2
[32] = tested on: Pseudomonas aeruginosa; assay: Antibacterial activity against Pseudomonas aeruginosa M5470 by microdilution test; type: functional; how it was run: as §2
[33] = tested on: Pseudomonas aeruginosa; assay: Antibacterial activity against Pseudomonas aeruginosa PCOS12 by microdilution test; type: functional; how it was run: as §2
[34] = tested on: Enterococcus gallinarum; assay: Antibacterial activity against Enterococcus gallinarum M2723 clinical isolate expressing vanC1 and vanA gene by microdilution test; type: functional; how it was run: as §1
[35] = tested on: Enterococcus gallinarum; assay: Antibacterial activity against Enterococcus gallinarum M2685 clinical isolate expressing vanC1 and vanA gene by microdilution test; type: functional; how it was run: as §1
[36] = tested on: Enterococcus faecium; assay: Antibacterial activity against Enterococcus faecium M2664 clinical isolate expressing vanA gene by microdilution test; type: functional; how it was run: as §1
[37] = tested on: Enterococcus faecium; assay: Antibacterial activity against Enterococcus faecium M2304 clinical isolate expressing vanA gene by microdilution test; type: functional; how it was run: as §1
[38] = tested on: Enterococcus faecium; assay: Antibacterial activity against Enterococcus faecium M2481 clinical isolate expressing vanB gene by microdilution test; type: functional; how it was run: as §1
[39] = tested on: Enterococcus faecium; assay: Antibacterial activity against Enterococcus faecium M6261 by microdilution test; type: functional; how it was run: as §1
[40] = tested on: Enterococcus faecium; assay: Antibacterial activity against Enterococcus faecium M2619 clinical isolate expressing vanB gene by microdilution test; type: functional; how it was run: as §1
[41] = tested on: Enterococcus faecium; assay: Antibacterial activity against Enterococcus faecium PZAP95 by microdilution test; type: functional; how it was run: as §1
[42] = tested on: Enterococcus faecalis; assay: Antibacterial activity against Enterococcus faecalis M6983 clinical isolate expressing vanA gene by microdilution test; type: functional; how it was run: as §1
[43] = tested on: Enterococcus faecalis; assay: Antibacterial activity against Enterococcus faecalis M4449 clinical isolate expressing vanA gene by microdilution test; type: functional; how it was run: as §1
[44] = tested on: Enterococcus faecalis; assay: Antibacterial activity against Enterococcus faecalis M6383 clinical isolate expressing vanA gene by microdilution test; type: functional; how it was run: as §1
[45] = tested on: Enterococcus faecalis; assay: Antibacterial activity against Enterococcus faecalis M4992 clinical isolate expressing vanA gene by microdilution test; type: functional; how it was run: as §1
[46] = tested on: Enterococcus faecalis; assay: Antibacterial activity against Enterococcus faecalis M6534 clinical isolate expressing vanB gene by microdilution test; type: functional; how it was run: as §1
[47] = tested on: Enterococcus faecalis; assay: Antibacterial activity against Enterococcus faecalis M4899 clinical isolate expressing vanB gene by microdilution test; type: functional; how it was run: as §1
[48] = tested on: Enterococcus faecalis; assay: Antibacterial activity against Enterococcus faecalis ATCC 51299 clinical isolate expressing vanB gene by microdilution test; type: functional; how it was run: as §1
[49] = tested on: Enterococcus faecalis; assay: Antibacterial activity against Enterococcus faecalis ATCC 29212 by microdilution test; type: functional; how it was run: as §1

Compound: CC[C@H](C)[C@H](NC(=O)[C@H](CCCCN)NC(=O)[C@H](CCCNC(=N)N)NC(=O)[C@H](CC(N)=O)NC(=O)CNC(=O)[C@H](CCCNC(=N)N)NC(=O)[C@H](Cc1ccccc1)NC(=O)[C@@H](NC(=O)[C@H](CS)NC(=O)[C@H](Cc1cnc[nH]1)NC(=O)[C@H](CC(C)C)NC(=O)[C@@H]1CCCN1C(=O)[C@H](CCC(N)=O)NC(=O)[C@@H]1CCCN1C(=O)[C@@H](NC(=O)[C@H](CC(N)=O)NC(=O)[C@@H]1CCCN1C(=O)[C@H](CC(C)C)NC(=O)CNC(=O)[C@@H](NC(=O)CNC(=O)[C@H](CO)NC(=O)[C@H](CC(C)C)NC(=O)[C@H](CC(C)C)NC(=O)[C@H](CC(=O)O)NC(=O)[C@H](CS)NC(=O)[C@@H](NC(=O)[C@@H](N)[C@@H](C)O)[C@@H](C)O)C(C)C)C(C)C)C(C)C)C(=O)N[C@@H](CCCCN)C(=O)N[C@@H](Cc1c[nH]c2ccccc12)C(N)=O (H-TTCDLLSGVGLPNVPQPLHCVFRGNRKIKW-NH2)
- MIC90 [1]: inactive
- MIC90 [2]: inactive
- hemolysis [3]: 1.72%
- MIC90 [4]: inactive
- MIC90 [5]: inactive
- MIC90 [6]: inactive
- MIC90 [7]: inactive
- MIC90 [8]: inactive
- MIC90 [9]: inactive

Compound: H-FGKEKKAWWRRRKWLK-NH2
- MIC90 [10]: inactive
- MIC90 [11]: inactive
- MIC90 [12]: inactive
- MIC90 [13]: inactive
- MIC90 [14]: inactive
- MIC90 [15]: inactive
- MIC90 [16]: inactive
- MIC90 [17]: inactive
- MIC90 [18]: inactive
- MIC90 [19]: inactive
- MIC90 [20]: inactive
- MIC90 [21]: inactive
- MIC90 [22]: inactive
- MIC90 [23]: inactive
- MIC90 [24]: inactive
- MIC90 [25]: inactive
- MIC90 [26]: inactive
- MIC90 [27]: inactive
- MIC90 [28]: inactive
- MIC90 [29]: inactive
- MIC90 [30]: inactive
- MIC90 [1]: inactive
- MIC90 [31]: inactive
- MIC90 [32]: inactive
- MIC90 [33]: inactive
- MIC90 [2]: inactive
- hemolysis [3]: 1.5%
- MIC90 [34]: inactive
- MIC90 [35]: inactive
- MIC90 [36]: inactive
- MIC90 [37]: inactive
- MIC90 [38]: inactive
- MIC90 [39]: inactive
- MIC90 [40]: inactive
- MIC90 [41]: inactive
- MIC90 [42]: inactive
- MIC90 [43]: inactive
- MIC90 [44]: inactive
- MIC90 [45]: inactive
- MIC90 [46]: inactive
- MIC90 [47]: inactive
- MIC90 [48]: inactive
- MIC90 [49]: inactive
- MIC90 [8]: inactive
- MIC90 [9]: inactive

— ChEMBL document CHEMBL3097989, “Antimicrobial activity of de novo designed cationic peptides against multi-resistant clinical isolates” (Eur J Med Chem, 2014)
